Like-named read-outs stand apart in the source and are kept apart here.
Biological target: T1, ENT1 (Mus musculus, UniProt Q9JIM1)
T1 sequence (Q9JIM1 1-460): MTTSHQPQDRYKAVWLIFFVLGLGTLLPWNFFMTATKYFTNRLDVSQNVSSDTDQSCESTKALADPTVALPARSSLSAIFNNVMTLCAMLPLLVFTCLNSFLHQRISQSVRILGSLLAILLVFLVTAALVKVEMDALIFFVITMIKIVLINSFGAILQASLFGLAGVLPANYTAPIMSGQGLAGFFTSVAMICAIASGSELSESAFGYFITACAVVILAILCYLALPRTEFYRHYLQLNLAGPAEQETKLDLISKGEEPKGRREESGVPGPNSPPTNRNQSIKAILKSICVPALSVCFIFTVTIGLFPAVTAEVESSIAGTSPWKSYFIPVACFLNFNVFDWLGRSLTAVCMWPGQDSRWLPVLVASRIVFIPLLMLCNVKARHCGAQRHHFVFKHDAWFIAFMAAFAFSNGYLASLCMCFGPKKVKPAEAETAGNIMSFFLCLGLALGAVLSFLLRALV
Assay type: binding
Settings: striatum; for Kd: read-out: KD (affinity)
Outline: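 Striata from 12-month-old heterozygous zQ175 and WT littermate mice were homogenized in 50 mM Tris-HCl pH 7.4 with protease inhibitors, then membranes were pelleted at 100,000 g (45 min, 4°C) and washed twice. Membranes (0.2 mg protein/ml) were incubated with increasing [3H]NBTI in 50 mM Tris-HCl pH 7.4 with 2 I.U./ml adenosine deaminase. Unlabeled NBTI defined non-specific binding. Bound ligand was separated by rapid filtration and counted by scintillation. n = 8–10/group, means ± S.E.M.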

O=[N+]([O-])c1ccc(CSc2ncnc3c2ncn3[C@@H]2O[C@H](CO)[C@@H](O)[C@H]2O)cc1 [[^3H]NBTI, [^3H]-S-(4-Nitrobenzyl)-6-thioinosine]
Bmax (number of binding sites) (WT littermates of zQ175 mice): 0.27 ± 0.03 pmol/mg of protein
Kd (WT littermates of zQ175 mice): 0.11 ± 0.01 nM
Kd (zQ175 mice (HET, 12-month old)): 0.11 ± 0.03 nM
Bmax (number of binding sites) (zQ175 mice (HET, 12-month old)): 0.35 ± 0.02 pmol/mg protein

Source: paper PMC5102769 (Neurobiology of disease, 2016)
